Values after ≈ are worked out from the molar mass of the structure shown.
Legend:
[1] = test system: Staphylococcus epidermidis; assay: Antibacterial activity against methicillin-susceptible Staphylococcus epidermidis ATCC 12228 assessed as reduction in microbial growth; type: functional
Enterobacter cloacae = assay: Antibacterial activity against Enterobacter cloacae ATCC 43560 assessed as reduction in microbial growth; type: functional
Acinetobacter baumannii = assay: Antibacterial activity against Acinetobacter baumannii ATCC 19606 assessed as reduction in microbial growth; type: functional; details: ATCC 19606 = CIP 70.34 = JCM 6841
Escherichia coli [2] = assay: Antibacterial activity against NDM-1 producing Escherichia coli […] assessed as reduction in microbial growth; type: functional
Klebsiella pneumoniae [3] = assay: Antibacterial activity against NDM-1 producing Klebsiella pneumoniae ATCC BAA-2146 assessed as reduction in microbial growth; type: functional
Staphylococcus aureus [4] = assay: Antibacterial activity against methicillin-resisitant Staphylococcus aureus 16-30 assessed as reduction in microbial growth; type: functional
Staphylococcus aureus [5] = assay: Antibacterial activity against methicillin-susceptible Staphylococcus aureus ATCC 29213 assessed as reduction in microbial growth; type: functional
Klebsiella aerogenes = assay: Antibacterial activity against Enterobacter aerogenes ATCC 13048 assessed as reduction in microbial growth; type: functional
[6] = test system: Staphylococcus epidermidis; assay: Antibacterial activity against methicillin-resistant Staphylococcus epidermidis 16-5 assessed as reduction in microbial growth; type: functional
Enterococcus faecalis = assay: Antibacterial activity against vancomycin-susceptible Enterococcus faecalis ATCC 29212 assessed as reduction in microbial growth; type: functional
Shigella = assay: Antibacterial activity against Shigella ATCC 12022 assessed as reduction in microbial growth; type: functional
Enterococcus faecium = assay: Antibacterial activity against vancomycin-resistant Enterococcus faecium ATCC 700221 assessed as reduction in microbial growth
Staphylococcus aureus [7] = assay: Antibacterial activity against MLSB/methicillin/ciprofloxacin-resistant Staphylococcus aureus PU32 harboring ermA gene assessed as reduction in microbial growth; type: functional
Escherichia coli [8] = assay: Antibacterial activity against ESBL negative Escherichia coli 16-7 assessed as reduction in microbial growth; type: functional
Streptococcus pneumoniae [9] = assay: Ratio of MBC to MIC against Erythromycin-susceptible Streptococcus pneumoniae ATCC 49619; type: functional
Pseudomonas aeruginosa = assay: Antibacterial activity against Pseudomonas aeruginosa ATCC 27853 assessed as reduction in microbial growth; type: functional
Haemophilus influenzae [10] = assay: Ratio of MBC to MIC against azithromycin-susceptible Haemophilus influenzae ATCC 49247; type: functional
Streptococcus pneumoniae [11] = assay: Bactericidal activity against Erythromycin-susceptible Streptococcus pneumoniae ATCC 49619; type: functional
Outline: (§1)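 Bacteria were exposed to 1- to 8-fold MIC of the sample, then transferred to fresh medium without antibacterial. After further incubation, colonies were counted. MBC was taken as the lowest concentration giving a >3 log10 reduction in colony number.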

Streptococcus pneumoniae [12] = assay: Antibacterial activity against Erythromycin-susceptible Streptococcus pneumoniae ATCC 49619 assessed as reduction in microbial growth; type: functional
Streptococcus pneumoniae [13] = assay: Ratio of MBC to MIC against MLSB-resistant Streptococcus pneumoniae 07P390 harboring ermB; type: functional
Haemophilus influenzae [14] = assay: Bactericidal activity against azithromycin-susceptible Haemophilus influenzae ATCC 49247; type: functional; outline: as §1
Haemophilus influenzae [15] = assay: Antibacterial activity against azithromycin-susceptible Haemophilus influenzae ATCC 49247 assessed as reduction in microbial growth; type: functional
Streptococcus pneumoniae [16] = assay: Antibacterial activity against penicillin-susceptible Streptococcus pneumoniae PU09 harboring mef gene assessed as reduction in microbial growth; type: functional
Escherichia coli [17] = assay: Antibacterial activity against ESBL positive Escherichia coli 16-1 assessed as reduction in microbial growth; type: functional
Streptococcus pneumoniae [18] = assay: Bactericidal activity against MLSB-resistant Streptococcus pneumoniae 07P390 harboring ermB gene assessed as reduction in microbial growth; type: functional
Outline: (§2)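 Bacteria were exposed to 1- to 8-fold their MIC of test sample, then transferred to fresh culture medium without antibacterial compound and incubated for the required time. Colonies were then counted. MBC is the lowest concentration giving a reduction in colony number of >3 Log₁₀.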

Klebsiella pneumoniae [19] = assay: Antibacterial activity against ESBL producing Klebsiella pneumoniae 16-14 assessed as reduction in microbial growth; type: functional
Staphylococcus aureus [20] = assay: Bactericidal activity against MLSB/methicillin-resistant Staphylococcus aureus 15B196; type: functional; outline: as §2
Staphylococcus aureus [21] = assay: Ratio of MBC to MIC against MLSB/methicillin/ciprofloxacin-resistant Staphylococcus aureus PU32 harboring ermA gene; type: functional
Streptococcus pneumoniae [22] = assay: Ratio of MBC to MIC against penicillin-susceptible Streptococcus pneumoniae PU09; type: functional
Staphylococcus aureus [23] = assay: Antibacterial activity against MLSB/methicillin-resistant Staphylococcus aureus 15B196 assessed as reduction in microbial growth; type: functional
Staphylococcus aureus [24] = assay: Bactericidal activity against MLSB/methicillin/ciprofloxacin-resistant Staphylococcus aureus PU32 harboring ermA gene; type: functional; outline: as §2
Streptococcus pneumoniae [25] = assay: Antibacterial activity against MLSB-resistant Streptococcus pneumoniae 07P390 harboring ermB gene assessed as reduction in microbial growth; type: functional
Staphylococcus aureus [26] = assay: Antibacterial activity against MLSB/methicillin-resistant Staphylococcus aureus 15B196 assessed as reduction in microbial growth relative to ciprofloxacin; type: functional
Haemophilus influenzae [27] = assay: Antibacterial activity against azithromycin-susceptible Haemophilus influenzae ATCC 49247 assessed as reduction in microbial growth relative to ciprofloxacin; type: functional
Streptococcus pneumoniae [28] = assay: Bactericidal activity against penicillin-susceptible Streptococcus pneumoniae PU09 harboring mef gene; type: functional; outline: as §2
Staphylococcus aureus [29] = assay: Antibacterial activity against MLSB/methicillin/ciprofloxacin-resistant Staphylococcus aureus PU32 harboring ermA gene assessed as reduction in microbial growth relative to ciprofloxacin; type: functional
Escherichia coli [30] = assay: Antibacterial activity against Escherichia coli JW5503-KanS depletion of toIC efflux gene assessed as reduction in microbial growth; type: functional
Escherichia coli [31] = assay: Antibacterial activity against Escherichia coli JW5503-1 depletion of toIC efflux gene assessed as reduction in microbial growth; type: functional
Escherichia coli [32] = assay: Antibacterial activity against Escherichia coli BW25113 depletion of toIC efflux gene assessed as reduction in microbial growth; type: functional
Streptococcus pyogenes = assay: Antibacterial activity against MLSB-resistant Streptococcus pyogenes 12-206 harboring ermA gene assessed as reduction in microbial growth; type: functional

Compound | MIC [1] | MIC (Enterobacter cloacae) | MIC (Acinetobacter baumannii) | MIC (Escherichia coli [2]) | MIC (Klebsiella pneumoniae [3]) | MIC (Staphylococcus aureus [4]) | MIC (Staphylococcus aureus [5]) | MIC (Klebsiella aerogenes) | MIC [6] | MIC (Enterococcus faecalis) | MIC (Shigella) | MIC (Enterococcus faecium) | MIC (Staphylococcus aureus [7]) | MIC (Streptococcus pneumoniae [12]) | MBC (Haemophilus influenzae [14]) | MIC (Streptococcus pneumoniae [16]) | MBC (Staphylococcus aureus [20]) | MIC (Staphylococcus aureus [23]) | MBC (Staphylococcus aureus [24]) | MIC (Streptococcus pneumoniae [25]) | also measured
C[C@H]1COc2c(N3CCN(C)CC3)c(F)cc3c(=O)c(C(=O)O)cn1c23.C[C@H]1COc2c(N3CCN(C)CC3)c(F)cc3c(=O)c(C(=O)O)cn1c23.O [LEVOFLOXACIN] | 0.12 µg/mL | < 0.03 µg/mL | 0.25 µg/mL | 16 µg/mL | > 128 µg/mL | 32 µg/mL | 0.12 µg/mL | 0.06 µg/mL | 8 µg/mL | 0.5 µg/mL | < 0.03 µg/mL | 32 µg/mL |  |  |  |  |  |  |  |  | 
CC[C@H]1OC(=O)[C@H](C)[C@@H](OC(=O)Cc2ccccn2)[C@H](C)[C@@H](O[C@@H]2O[C@H](C)C[C@H](N(C)C)[C@H]2O)[C@](C)(OC(=O)CCNCCC#Cc2cnc3ccccc3c2)C[C@@H](C)CN(C)[C@H](C)[C@@H](O)[C@]1(C)O | 0.25 µg/mL | 32 µg/mL | > 64 µg/mL | 8 µg/mL | 32 µg/mL | > 64 µg/mL | 1 µg/mL | 32 µg/mL | > 64 µg/mL | 1 µg/mL | 8 µg/mL | > 64 µg/mL | 1 µg/mL | 0.062 µg/mL | 4 µg/mL (≈ 4.17 µM) | 1 µg/mL | > 256 µg/mL | 128 µg/mL | > 8 µg/mL | 0.5 µg/mL | MIC (Escherichia coli [8]): 8 µg/mL; Ratio (Streptococcus pneumoniae [9]): 2; MIC (Pseudomonas aeruginosa): > 64 µg/mL; Ratio (Haemophilus influenzae [10]): 2; MBC (Streptococcus pneumoniae [11]): 0.125 µg/mL (≈ 0.13 µM); Ratio (Streptococcus pneumoniae [13]): >8; MIC (Haemophilus influenzae [15]): 2 µg/mL; MIC (Escherichia coli [17]): 8 µg/mL; MBC (Streptococcus pneumoniae [18]): > 4 µg/mL; MIC (Klebsiella pneumoniae [19]): 16 µg/mL; Ratio (Staphylococcus aureus [21]): >8; Ratio (Streptococcus pneumoniae [22]): 1; fold change (FC) (Staphylococcus aureus [26]): 88; fold change (FC) (Haemophilus influenzae [27]): 172; MBC (Streptococcus pneumoniae [28]): 1 µg/mL (≈ 1.04 µM); fold change (FC) (Staphylococcus aureus [29]): 0.0054
CC[C@H]1OC(=O)[C@H](C)[C@@H](O[C@H]2C[C@@](C)(OC)[C@@H](O)[C@H](C)O2)[C@H](C)[C@@H](O[C@@H]2O[C@H](C)C[C@H](N(C)C)[C@H]2O)[C@](C)(O)C[C@@H](C)CN(C)[C@H](C)[C@@H](O)[C@]1(C)O [AZITHROMYCIN] |  |  |  |  |  |  |  |  |  |  |  |  | 32 µg/mL | 0.062 µg/mL | 8 µg/mL (≈ 10.7 µM) | 8 µg/mL | > 256 µg/mL | > 256 µg/mL | 32 µg/mL (≈ 42.7 µM) | 256 µg/mL | Ratio (Streptococcus pneumoniae [9]): 4; Ratio (Haemophilus influenzae [10]): 4; MBC (Streptococcus pneumoniae [11]): 0.25 µg/mL (≈ 0.334 µM); MIC (Escherichia coli [30]): 2 µg/mL; MIC (Haemophilus influenzae [15]): 2 µg/mL; MBC (Streptococcus pneumoniae [18]): > 257 µg/mL; Ratio (Staphylococcus aureus [21]): 1; Ratio (Streptococcus pneumoniae [22]): 2; MIC (Escherichia coli [31]): 4 µg/mL; fold change (FC) (Staphylococcus aureus [26]): >226; MIC (Escherichia coli [32]): > 16 µg/mL; fold change (FC) (Haemophilus influenzae [27]): 22; MBC (Streptococcus pneumoniae [28]): 16 µg/mL (≈ 21.4 µM); fold change (FC) (Staphylococcus aureus [29]): 0.22
O=C(O)c1cn(C2CC2)c2cc(N3CCNCC3)c(F)cc2c1=O [CIPROFLOXACIN] |  |  |  |  |  |  |  |  |  |  |  |  | 256 µg/mL | 2 µg/mL | 0.008 µg/mL (≈ 0.0241 µM) | 2 µg/mL | 0.5 µg/mL (≈ 1.51 µM) | 0.5 µg/mL | > 256 µg/mL | 2 µg/mL | MIC (Escherichia coli [30]): ≤ 0.064 µg/mL; MIC (Escherichia coli [31]): ≤ 0.064 µg/mL; MIC (Streptococcus pyogenes): 0.5 µg/mL

Reference: ChEMBL document CHEMBL4680236, “Design, synthesis and structure-activity relationships of novel 15-membered macrolides: Quinolone/quinoline-containing sidechains tethered to the C-6 position of azithromycin acylides” (Eur J Med Chem, 2020)
